According to ChEMBL document CHEMBL2169747, “Synthesis and biological properties of highly sequence-specific-alkylating N-methylpyrrole-N-methylimidazole polyamide conjugates” (J Med Chem, 2012):
Activity calls are given as the source filed them. The calls are words filed in the database; no cut-off is given here.

What was measured:
A549 [1] = assay: Downregulation of SUPT3H gene expression in human A549 cells at 100 nM after 12 hrs by microarray analysis relative to control; format: functional
Summary of the method: (§1)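 A549 cells (RPMI-1640, 10% heat-inactivated FBS, penicillin/streptomycin, 37 °C, 5% CO2) seeded at 4 × 10^5 per 60 mm dish. Exposed 12 h to conjugate at 21, 26, 34 or 100 nM in medium with 0.1% DMSO, against 0.1% DMSO control. Whole-genome (~25 000 genes) expression profiled by microarray.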

A549 [2] = assay: Downregulation of XRCC4 gene expression in human A549 cells at 100 nM after 12 hrs by microarray analysis relative to control; format: functional; summary of the method: as §1
A549 [3] = assay: Downregulation of PDE7B gene expression in human A549 cells at 100 nM after 12 hrs by microarray analysis relative to control; format: functional; summary of the method: as §1
A549 [4] = assay: Downregulation of GULP1 gene expression in human A549 cells at 100 nM after 12 hrs by microarray analysis relative to control; format: functional
Summary of the method: (§2)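 A549 cells, 4 × 10^5 per 60 mm dish, were exposed to conjugate for 12 h in medium with 0.1% DMSO; vehicle control was 0.1% DMSO. Whole human genome (~25 000 genes) expression was profiled by microarray and expression compared with the control.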

A549 [5] = assay: Downregulation of NP_060504.1 gene expression in human A549 cells at 100 nM after 12 hrs by microarray analysis relative to control; format: functional; summary of the method: as §2
A549 [6] = assay: Upregulation of U124 gene expression in human A549 cells at 100 nM after 12 hrs by microarray analysis relative to control; format: functional
Summary of the method: (§3)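 4 ×10^5 A549 cells seeded per 60 mm dish and treated 12 h with conjugate (21, 26, 34 or 100 nM) in medium; control medium contained 0.1% DMSO, with conjugates added as 0.1% DMSO solutions. Whole human genome (~25 000 genes) expression profiled by microarray against the DMSO control. A549 culture: RPMI-1640 with 10% heat-inactivated FBS, penicillin/streptomycin, 37 °C, 5% CO2.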

A549 [7] = assay: Cytotoxicity against human A549 cells assessed as cell growth inhibition after 48 hrs by microplate reader analysis; format: functional, cell-based; settings: A549, 48 h
Summary of the method: (§4)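 Medium was RPMI-1640 for EBC-1, A549 and DU145, and DMEM for PC-3, SK-N-SH and K562. Both media had 10% heat-inactivated FBS plus penicillin/streptomycin; cells were kept at 37 °C, 5% CO2. Cells were seeded at 5000/well and given compound from DMSO stock (final 0.1% DMSO) for 48 h. Viability was read by WST-8 colorimetry, absorbance at 450 and 600 nm, and IC50 determined.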

A549 [8] = assay: Upregulation of CDKN1A gene expression in human A549 cells at 100 nM after 12 hrs by microarray analysis relative to control; format: functional; summary of the method: as §3
A549 [9] = assay: Downregulation of RPS6KC1 gene expression in human A549 cells at 100 nM after 12 hrs by microarray analysis relative to control; format: functional; summary of the method: as §1
A549 [10] = assay: Upregulation of FDXR gene expression in human A549 cells at 100 nM after 12 hrs by microarray analysis relative to control; format: functional; summary of the method: as §3
K562 = assay: Cytotoxicity against human K562 cells assessed as cell growth inhibition after 48 hrs by microplate reader analysis; format: functional, cell-based; settings: K562, 48 h; summary of the method: as §4
A549 [11] = assay: Downregulation of EFA6R gene expression in human A549 cells at 100 nM after 12 hrs by microarray analysis relative to control; format: functional; summary of the method: as §2
[12] = Cytotoxicity against human EBC1 cells assessed as cell growth inhibition after 48 hrs by microplate reader analysis; format: functional, cell-based; settings: EBC-1, 48 h; summary of the method: as §4
A549 [13] = assay: Downregulation of UVRAG gene expression in human A549 cells at 100 nM after 12 hrs by microarray analysis relative to control; format: functional; summary of the method: as §1
A549 [14] = assay: Downregulation of DYM gene expression in human A549 cells at 100 nM after 12 hrs by microarray analysis relative to control; format: functional; summary of the method: as §2
A549 [15] = assay: Downregulation of NP_056993.2 gene expression in human A549 cells at 100 nM after 12 hrs by microarray analysis relative to control; format: functional; summary of the method: as §2
PC-3 = assay: Cytotoxicity against human PC3 cells assessed as cell growth inhibition after 48 hrs by microplate reader analysis; format: functional, cell-based; settings: PC-3, 48 h; summary of the method: as §4
SK-N-SH = assay: Cytotoxicity against human SK-N-SH cells assessed as cell growth inhibition after 48 hrs by microplate reader analysis; format: functional, cell-based; summary of the method: as §4
A549 [16] = assay: Downregulation of SEMA3A gene expression in human A549 cells at 100 nM after 12 hrs by microarray analysis relative to control; format: functional; summary of the method: as §1
A549 [17] = assay: Downregulation of NP_653244.1 gene expression in human A549 cells at 100 nM after 12 hrs by microarray analysis relative to control; format: functional; summary of the method: as §1
A549 [18] = assay: Upregulation of BBC3 gene expression in human A549 cells at 100 nM after 12 hrs by microarray analysis relative to control; format: functional; summary of the method: as §1
A549 [19] = assay: Upregulation of HES2 gene expression in human A549 cells at 100 nM after 12 hrs by microarray analysis relative to control; format: functional; summary of the method: as §3
A549 [20] = assay: Upregulation of RRAD gene expression in human A549 cells at 100 nM after 12 hrs by microarray analysis relative to control; format: functional; summary of the method: as §3
A549 [21] = assay: Downregulation of PTPRK gene expression in human A549 cells at 100 nM after 12 hrs by microarray analysis relative to control; format: functional; summary of the method: as §1
A549 [22] = assay: Downregulation of FAF1 gene expression in human A549 cells at 100 nM after 12 hrs by microarray analysis relative to control; format: functional; summary of the method: as §2
Nucleic Acid = assay: Induction of 208-bp PCR fragment DNA cleavage at 10 to 200 nM after 12 h by PAGE analysis
A549 [23] = assay: Downregulation of NP_112224.1 gene expression in human A549 cells at 100 nM after 12 hrs by microarray analysis relative to control; format: functional; summary of the method: as §2
A549 [24] = assay: Upregulation of BTG2 gene expression in human A549 cells at 100 nM after 12 hrs by microarray analysis relative to control; format: functional; summary of the method: as §1
A549 [25] = assay: Upregulation of NPPC gene expression in human A549 cells at 100 nM after 12 hrs by microarray analysis relative to control; format: functional; summary of the method: as §3
A549 [26] = assay: Upregulation of GADD45A gene expression in human A549 cells at 100 nM after 12 hrs by microarray analysis relative to control; format: functional; summary of the method: as §3
A549 [27] = assay: Downregulation of Q8TC78 gene expression in human A549 cells at 100 nM after 12 hrs by microarray analysis relative to control; format: functional; summary of the method: as §1
A549 [28] = assay: Downregulation of TCF12 gene expression in human A549 cells at 100 nM after 12 hrs by microarray analysis relative to control; format: functional; summary of the method: as §1
A549 [29] = assay: Downregulation of NCOA1 gene expression in human A549 cells at 100 nM after 12 hrs by microarray analysis relative to control; format: functional; summary of the method: as §2
A549 [30] = assay: Upregulation of MDM2 gene expression in human A549 cells at 100 nM after 12 hrs by microarray analysis relative to control; format: functional; summary of the method: as §3
A549 [31] = assay: Downregulation of ELP4 gene expression in human A549 cells at 100 nM after 12 hrs by microarray analysis relative to control; format: functional; summary of the method: as §2
DU-145 = assay: Cytotoxicity against human DU145 cells assessed as cell growth inhibition after 48 hrs by microplate reader analysis; format: functional, cell-based; settings: DU-145, 48 h; summary of the method: as §4
A549 [32] = assay: Downregulation of FUT8 gene expression in human A549 cells at 100 nM after 12 hrs by microarray analysis relative to control; format: functional; summary of the method: as §2

- Activity (Nucleic Acid): Active
Compound: CC(=O)Nc1cn(C)c(C(=O)Nc2cn(C)c(C(=O)Nc3cc(C(=O)NCCC(=O)Nc4cc(C(=O)NCCCC(=O)Nc5cn(C)c(C(=O)NCCC(=O)Nc6cc(C(=O)Nc7ccc8[nH]c(C(=O)N9CC(CCl)c%10c9cc(O)c9ccccc%109)cc8c7)n(C)c6)n5)n(C)c4)n(C)c3)n2)n1 (racemic)
- fold change (FC) (A549 [1]): 0.052
- fold change (FC) (A549 [2]): 0.067
- fold change (FC) (A549 [3]): 0.064
- fold change (FC) (A549 [4]): 0.062
- fold change (FC) (A549 [5]): 0.068
- fold change (FC) (A549 [6]): 10.3
- IC50 (A549 [7]): 100 nM
- fold change (FC) (A549 [8]): 9
- fold change (FC) (A549 [9]): 0.038
- fold change (FC) (A549 [10]): 8.2
- IC50 (K562): 15.5 nM
- fold change (FC) (A549 [11]): 0.058
- IC50 [12]: 550 nM
- fold change (FC) (A549 [13]): 0.066
- fold change (FC) (A549 [14]): 0.08
- fold change (FC) (A549 [15]): 0.076
- IC50 (PC-3): 29.5 nM
- IC50 (SK-N-SH): 129 nM
- fold change (FC) (A549 [16]): 0.063
- fold change (FC) (A549 [17]): 0.061
- fold change (FC) (A549 [18]): 10.7
- fold change (FC) (A549 [19]): 19.2
- fold change (FC) (A549 [20]): 11.2
- fold change (FC) (A549 [21]): 0.026
- fold change (FC) (A549 [22]): 0.071
- fold change (FC) (A549 [23]): 0.058
- fold change (FC) (A549 [24]): 13
- fold change (FC) (A549 [25]): 10.5
- fold change (FC) (A549 [26]): 8.3
- fold change (FC) (A549 [27]): 0.056
- fold change (FC) (A549 [28]): 0.074
- fold change (FC) (A549 [29]): 0.068
- fold change (FC) (A549 [30]): 15.6
- fold change (FC) (A549 [31]): 0.045
- IC50 (DU-145): 11.2 nM
- fold change (FC) (A549 [32]): 0.035
